Our source for the Activity, EC50 and Ratio EC50 values is ChEMBL document CHEMBL4665714 (Bioorg Med Chem Lett, 2020).

In assay [1] the test system is ARPE-19. Nature of the assay: Cytoprotective activity against human ARPE-19 cells assessed as reduction in all-trans-retinal induced cytotoxicity at 18 to 90 uM incubated for 6 hrs in presence of all-trans-retinal by CellTiter-Glo luminescent cell viability assay. The following applies: dose microM 18-90, time 6.0 hrs. The assay is classed as functional, cell-based.

Assay [2] deals with Retinoid isomerohydrolase (Bos taurus, UniProt Q28175). Nature of the assay: Inhibition of RPE65 in bovine RPE microsomes assessed as reduction in 11-cis-retinol production using all-trans-retinol as substrate pre-incubated with enzyme for 5 mins followed by further incubation with all-trans-retinol for 1 hr by normal phase HPLC analysis. On the set-up: species or system Retina, Microsome. The method, boiled down:
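All-trans-retinol added to the enzyme mixture and incubated 1 h at 37 °C. Quenched with methanol and extracted into hexane. Inhibition taken from the fall in 11-cis-retinol production.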

For assay [3], the target named is Retinoid isomerohydrolase (Bos taurus) (UniProt Q28175). Kind of assay: Potency index, ratio of (R)-MB001 EC50 to test compound EC50 for inhibition of RPE65 in bovine RPE microsomes assessed as reduction in 11-cis-retinol production using all-trans-retinol as substrate pre-incubated with enzyme for 5 mins followed by further incubation with all-trans-retinol for 1 hr by normal phase HPLC analysis. The conditions noted are these: Retina, Microsome, time 65.0 min.
Chain of Retinoid isomerohydrolase (Bos taurus) (Q28175 2-533 limits assumed): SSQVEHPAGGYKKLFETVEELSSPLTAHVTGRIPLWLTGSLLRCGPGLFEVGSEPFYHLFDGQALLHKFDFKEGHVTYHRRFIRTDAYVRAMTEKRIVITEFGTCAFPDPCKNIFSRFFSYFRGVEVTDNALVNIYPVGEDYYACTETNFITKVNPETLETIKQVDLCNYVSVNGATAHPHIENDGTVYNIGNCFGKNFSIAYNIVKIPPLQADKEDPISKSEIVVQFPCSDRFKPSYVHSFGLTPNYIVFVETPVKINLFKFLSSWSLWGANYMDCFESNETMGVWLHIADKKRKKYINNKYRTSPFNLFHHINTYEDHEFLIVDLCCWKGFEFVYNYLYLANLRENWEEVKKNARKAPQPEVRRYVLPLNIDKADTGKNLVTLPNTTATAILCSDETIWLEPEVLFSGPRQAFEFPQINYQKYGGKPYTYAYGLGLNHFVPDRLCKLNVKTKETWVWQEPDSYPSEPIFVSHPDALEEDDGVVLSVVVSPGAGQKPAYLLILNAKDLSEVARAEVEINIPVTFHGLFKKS

The test system of assay [4] is ARPE-19. Kind of assay: Cytoprotective activity against human ARPE-19 cells assessed as reduction in all-trans-retinal induced cytotoxicity by measuring cell surveillance rate at 90 uM incubated for 6 hrs in presence of all-trans-retinal by CellTiter-Glo luminescent cell viability assay relative to control. The assay is classed as functional. Put shortly: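 ARPE-19 (human RPE line) cells given test agent at 18, 45 or 90 μM together with all-trans-retinal 385 μM. Incubated 6 h at 37 °C, then viability read by CellTiter-Glo luminescence. Mean ±SE, n=3, t-test.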
(In general: ATP-based viability assays read luminescence as a measure of living cells.)

The structures appear in SMILES notation. The source made the active and inactive calls. The rule behind the calls is not given here.

A word on the EC50: it is the midpoint of the concentration-response curve.

Chain of Retinoid isomerohydrolase (Q28175 whole entry): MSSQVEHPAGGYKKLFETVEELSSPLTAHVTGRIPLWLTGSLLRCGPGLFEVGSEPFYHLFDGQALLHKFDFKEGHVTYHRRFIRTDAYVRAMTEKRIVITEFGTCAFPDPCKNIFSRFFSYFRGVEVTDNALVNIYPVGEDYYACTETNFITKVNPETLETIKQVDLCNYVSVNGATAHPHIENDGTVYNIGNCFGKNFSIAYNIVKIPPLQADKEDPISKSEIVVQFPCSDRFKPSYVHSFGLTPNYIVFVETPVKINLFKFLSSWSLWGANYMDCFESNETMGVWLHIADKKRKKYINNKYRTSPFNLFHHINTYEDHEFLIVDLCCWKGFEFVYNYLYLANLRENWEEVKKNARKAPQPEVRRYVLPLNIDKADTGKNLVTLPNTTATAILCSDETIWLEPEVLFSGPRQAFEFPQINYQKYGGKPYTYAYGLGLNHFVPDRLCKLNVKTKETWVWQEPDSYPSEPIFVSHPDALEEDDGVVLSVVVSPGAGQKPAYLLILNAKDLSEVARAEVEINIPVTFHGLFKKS

`CC1=C(COc2cccc([C@H](O)CCN)c2)C(C)(C)CCC1`: in the assay with ARPE-19 [1], the result was Active. Besides, in assay [2], the EC50 came out at 323 nM. On to `NCCC(O)c1cccc(OCC(CCCF)CCCF)c1` (racemic) [listing 1 of 2 here], for which, in assay [2], the EC50 was 166 nM. In the case of `NCCC(O)c1cccc(OCC(CCCF)CCCF)c1` (racemic) [listing 2 of 2 here], the outcome in the assay with ARPE-19 [1] was Active. Further, the Ratio EC50 in assay [3] came out at 2. On to `NCCC(O)c1cccc(OCC(CCCF)CCCF)c1` (stereo in doubt; 14) [listing 1 of 2 here], for which the Activity in the assay on ARPE-19 [4] was found to be 100%. For the same compound, in assay [2], the EC50 was found to be 196 nM.

In the case of `NCCC(O)c1cccc(OCC(CCCF)CCCF)c1` (stereo in doubt; 14) [listing 2 of 2 here], the result in the assay with ARPE-19 [1] was Active. For the same compound, the Ratio EC50 in assay [3] turned out to be 2.
